Screening data: PubChem BioAssay, Johns Hopkins Ion Channel Center
hERG rescue = shields human hERG channel from block by proarrhythmic agents; CHO-hERG, FluxOR thallium flux, dofetilide IC70 present; 0.51% of 310,000 active; activation (rescue from dofetilide block), less the hit threshold, % at 10 µM; AID 1511;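 active = activation above the mean of controls blocked by dofetilide plus 5 SD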;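 also: thallium influx through hERG after potassium depolarization seen as dye fluorescence rise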
Kir21 block = blocks the mouse Kir2.1 inward-rectifier potassium channel; B-score at 10 µM; HEK293-Kir2.1, FluxOR thallium flux fluorescence; active compounds read low; AID 1672; 0.85% of 310,000 active; P35561;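 active = fluorescence ratio B-score at or below minus 3 SD of library scores, with starting-brightness B-score within 2 SD, cut at about -4.2 in these data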;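 also: channel flux triggered by added potassium and thallium sulfate stimulus; B-score of peak minus minimum fluorescence over baseline after thallium stimulus; more negative B-score means stronger Kir2.1 block with less thallium influx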
KCNQ1 act = potentiates or activates the human KCNQ1 potassium channel | P51787 | CHO-K1 KCNQ1, thallium flux FluxOR fluorescence; active compounds read high | B-score at 10 µM | 0.35% of 310,000 active | AID 2648;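 active = fluorescence ratio B-score, a plate-corrected score, at least three library SD, with initial intensity B-score within 5 SD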
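Schedule – 37 °C overnight plating, 90-min dark dye load, 20-min compound pretreatment · System – stable KCNQ1 CHO-K1 line · Probe or stimulus – thallium- and potassium-containing depolarizing buffer · Measured by – kinetic FluxOR fluorescence, 10 s baseline plus 110 s post-stimulus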
KCNK3 block = human KCNK3 channel inhibition, primary screen; CHO-KCNK3 thallium flux, FluxOR fluorescence; active compounds read low; B-score at 10 µM; 0.84% of 340,000 active; AID 602410;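 active = B-score under library mean minus 4 SD, starting fluorescence ratio at most library mean plus 5 SD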;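 also: more negative B-score means stronger inhibition of thallium flux through KCNK3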
KCNQ1 block = blocks the human KCNQ1 potassium channel | P51787 | CHO-K1 KCNQ1, FluxOR thallium flux fluorescence; active compounds read high | B-score at 10 µM | 1.3% of 310,000 active;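 active = compounds whose thallium flux B-score, printed positive for inhibition, exceeds three library SD while starting fluorescence stays within three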;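 also: channel opened by potassium depolarization with thallium stimulus after 20 min compound exposure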
KCNK9 block = blocks the human KCNK9 two-pore domain potassium channel; 1.2% of 310,000 active; B-score at 10 µM; Q9NPC2; HEK293 KCNK9, FluxOR thallium flux fluorescence; active compounds read low; AID 488922;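 active = ratio B-score over 3 SD below the library mean, with starting fluorescence within 5 SD of its mean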;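 also: negative B-score means less thallium flux so channel inhibition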
KCNQ1 block val = confirmation of human KCNQ1 potassium channel inhibitors. shares compounds with KCNQ1 block. KCNQ1 cell line, FluxOR thallium flux fluorescence. inhibition, % at 10 µM. 93% of 1,600 active. AID 588353;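 active = primary screen active, with duplicate mean exceeding buffer control mean plus 3 SD of buffer wells, cut at about 28% in these data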
CHO KCNQ1 ctr = activity in parental CHO cells lacking KCNQ1; shares compounds with KCNQ1 block; parental CHO-K1, FluxOR thallium flux fluorescence ratio; active compounds read low; zero means no signal rise above baseline; fluorescence ratio (Tl flux) at 10 µM; 21% of 1,600 active; AID 588366;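 active = mean of duplicate thallium-flux fluorescence ratios in parental host cells more than 5 SD below the buffer control mean, cut at about 0.38 in these data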;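 also: ratio is peak minus minimum fluorescence divided by baseline fluorescence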
KCNQ1 APC inh = confirmation of human KCNQ1 potassium channel inhibitors by electrophysiology. 20% of 490 active. shares compounds with KCNQ1 block. KCNQ1-CHO cells, automated patch clamp current. calls only at 10 µM. AID 624120;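 active = KCNQ1 current drop exceeding 3 SD of negative control wells, seen in both duplicate runs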;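 also: steady state current during a 2 s step from -80 to +40 mV; negative values mean current inhibition and positive values mean potentiation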
KCNQ2 inh = rat KCNQ2 inhibition in KCNQ1 inhibitor specificity screen. shares compounds with KCNQ1 block. KCNQ2 cells, FluxOR thallium flux fluorescence. inhibition, % at 10 µM. 71% of 1,600 active. AID 651746;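 active = mean percent inhibition of the KCNQ2 thallium signal more than 5 SD above the buffer-only control wells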;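 also: KCNQ2 expressed in CHO cells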
KCNQ1-KCNE1 inh = selectivity of KCNQ1 inhibitors: inhibition of human KCNQ1/KCNE1 channel | inhibition, % at 10 µM | 77% of 1,600 active | shares compounds with KCNQ1 block | KCNQ1/KCNE1 cells, FluxOR thallium flux fluorescence;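 active = mean percent inhibition of duplicate wells above the buffer-only control mean plus 3 SD of those controls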
Target sequence (P51787 whole entry, looked up): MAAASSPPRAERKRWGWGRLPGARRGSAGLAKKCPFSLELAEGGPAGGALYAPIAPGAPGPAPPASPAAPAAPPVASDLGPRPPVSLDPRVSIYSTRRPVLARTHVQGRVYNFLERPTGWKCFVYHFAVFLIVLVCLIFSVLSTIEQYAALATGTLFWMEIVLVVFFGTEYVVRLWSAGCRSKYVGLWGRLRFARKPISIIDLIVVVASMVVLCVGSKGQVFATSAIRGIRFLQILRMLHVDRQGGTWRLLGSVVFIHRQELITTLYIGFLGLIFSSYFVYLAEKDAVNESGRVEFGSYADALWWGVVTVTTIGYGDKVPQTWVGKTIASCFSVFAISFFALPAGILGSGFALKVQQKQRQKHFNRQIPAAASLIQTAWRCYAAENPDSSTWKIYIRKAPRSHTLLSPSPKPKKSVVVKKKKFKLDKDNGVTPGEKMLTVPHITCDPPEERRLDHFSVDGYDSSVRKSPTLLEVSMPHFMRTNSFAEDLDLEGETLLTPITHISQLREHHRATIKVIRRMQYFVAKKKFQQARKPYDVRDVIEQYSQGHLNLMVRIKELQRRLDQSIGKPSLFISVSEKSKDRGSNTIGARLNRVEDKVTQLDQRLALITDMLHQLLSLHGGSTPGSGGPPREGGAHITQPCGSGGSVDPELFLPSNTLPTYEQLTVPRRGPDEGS
Each line names hits and unclear results; the compound was inactive in the other large screens (follow-up assays come after a bar, where shown). Most compounds without a hit are left out; they make up all but 3.8% or so of the library.

COc1ccc(Nc2nc(N3CCCCC3)c3ccccc3n2)cc1	KCNQ1 block 14 | KCNQ1 block val 139 | CHO KCNQ1 ctr inactive | KCNQ1 APC inh inactive | KCNQ2 inh 103% | KCNQ1-KCNE1 inh 122%
Cc1nonc1NC(=O)CSc1nnc(-c2ccoc2C)n1-c1cccc(Cl)c1	KCNQ1 block 7 | KCNQ1 block val 33.5 | CHO KCNQ1 ctr inactive | KCNQ2 inh 70.3% | KCNQ1-KCNE1 inh 67.5%
COc1ccc(-c2sc(Nc3ccccc3)n[n+]2-c2ccc(F)cc2)c(C)c1C	KCNQ1 block 16 | KCNQ1 block val 128 | CHO KCNQ1 ctr inactive | KCNQ1 APC inh active | KCNQ2 inh 99% | KCNQ1-KCNE1 inh 134%
CS(=O)(=O)c1ccc(C(=O)OCC(=O)N(CCc2ccccc2)Cc2ccccc2)cc1	none
O=C(Cn1cc(COc2ccc(Br)cc2[N+](=O)[O-])nn1)c1ccc(O)cc1	none (no result: hERG rescue, Kir21 block, KCNQ1 act, KCNQ1 block, KCNK9 block)
O=C(Nc1ccc(F)cc1)c1cc(S(=O)(=O)Nc2ccc(F)cc2)cs1	KCNQ1 block 7 | KCNQ1 block val 66 | CHO KCNQ1 ctr inactive | KCNQ2 inh 62% | KCNQ1-KCNE1 inh inactive
CC12CCC(=O)N1C(C(=O)Nc1cc(C(F)(F)F)ccc1N1CCCCC1)CS2 (stereo not drawn)	KCNQ1 block 7 | KCNQ1 block val 46.5 | CHO KCNQ1 ctr inactive | KCNQ2 inh 103.0% | KCNQ1-KCNE1 inh 47.5%
O=C(COC(=O)c1ccc(O)cc1)Nc1ccc(Cl)cc1	none (no result: KCNK3 block)
O=C1C=C(NC(=O)Nc2ccc(Cl)c(Cl)c2)CCC1	KCNQ1 block 13 | KCNQ1 block val 39.0 | CHO KCNQ1 ctr inactive | KCNQ2 inh inactive | KCNQ1-KCNE1 inh inactive
Cn1nc(C(C)(C)C)cc1C(=O)NCc1cc(F)cc2c1OCOC2	KCNQ1 block 7 | KCNQ1 block val 94.0 | CHO KCNQ1 ctr inactive | KCNQ1 APC inh active | KCNQ2 inh 82.0% | KCNQ1-KCNE1 inh 34.0%
O=c1cc(CN2CCc3ccccc32)c2ccc(O)cc2o1	none
CCc1cc(/C(Cc2cscn2)=N\O)c(O)cc1O	none
CC(=O)Nc1ccccc1OCC(=O)c1cc(C)n(Cc2cccs2)c1C	KCNK3 block -9.4, KCNQ1 block 7 | KCNQ1 block val 110 | CHO KCNQ1 ctr inactive | KCNQ2 inh 99% | KCNQ1-KCNE1 inh 38%
COc1ccc(Nc2nc(N3CCCC3)nc3ccccc23)c(OC)c1	KCNQ1 block 7 | KCNQ1 block val 112 | CHO KCNQ1 ctr inactive | KCNQ2 inh 81% | KCNQ1-KCNE1 inh 137%
COC(=O)c1ccc(NC(=O)c2cccc(OC)c2)cc1	none
O=S(=O)(NCCC1=CCCCC1)c1ccc(Br)cc1	KCNQ1 block 7 | KCNQ1 block val 99 | CHO KCNQ1 ctr inactive | KCNQ1 APC inh active | KCNQ2 inh 106% | KCNQ1-KCNE1 inh 150%
Cc1ccc2[nH]c(=O)c(C(c3nnnn3C3CCCC3)N(Cc3cccnc3)Cc3ccco3)cc2c1 (stereo not drawn)	none
Cc1cc(Cl)ccc1OC(C)C(=O)Nc1ccc(C(=O)Nc2ccccc2C(=O)O)cc1 (stereo not drawn)	KCNQ1 block 9 | KCNQ1 block val 94 | CHO KCNQ1 ctr inactive | KCNQ1 APC inh inactive | KCNQ2 inh inactive | KCNQ1-KCNE1 inh 80%
CCOC(=O)N1CCC(n2c(SCC(=O)NCc3ccccc3)nc3ccccc3c2=O)CC1	none
Cc1ccc(-c2nnn(C(C)C(=O)N3c4ccccc4CCc4ccccc43)n2)cc1 (stereo not drawn)	KCNQ1 block 6 | KCNQ1 block val 135 | CHO KCNQ1 ctr inactive | KCNQ1 APC inh inactive | KCNQ2 inh 92% | KCNQ1-KCNE1 inh 162%
COc1cc(CNC2CCCCCCC2)cc(Cl)c1OCC(N)=O	none
CC(C)CC(=O)NC(Nc1ccccc1F)C(Cl)(Cl)Cl (stereo not drawn)	none
CC1CCC(NC(=O)CN2C(=O)NC(C)(C)C2=O)CC1 (stereo not drawn)	none
Cc1cc(C)nc(N2CCC(C(=O)N3CCN(c4cc(Cl)ccc4C)CC3)CC2)n1	KCNQ1 block 9 | KCNQ1 block val 139.5 | CHO KCNQ1 ctr inactive | KCNQ1 APC inh inactive | KCNQ2 inh 111.0% | KCNQ1-KCNE1 inh 175.5%
CN1c2ccccc2C(C)(C)C12C=Cc1cc(O)ccc1O2 (stereo not drawn)	KCNQ1 block 9 | KCNQ1 block val 132 | CHO KCNQ1 ctr 0.36 | KCNQ2 inh 128% | KCNQ1-KCNE1 inh 168%
Cc1cc2c(cc1C)NC(c1c(C)n(C)n(-c3ccccc3)c1=O)C1=C(CC(C)(C)CC1=O)N2 (stereo not drawn)	KCNQ1 block 15 | KCNQ1 block val inactive | CHO KCNQ1 ctr inactive | KCNQ2 inh inactive | KCNQ1-KCNE1 inh inactive
Cc1cccc(C(=O)OC(C)C(=O)Nc2ccc(S(=O)(=O)N3CCCC3)cc2)c1O (stereo not drawn)	KCNQ1 block 10 | KCNQ1 block val 136 | CHO KCNQ1 ctr 0.38 | KCNQ2 inh 117% | KCNQ1-KCNE1 inh 178%
CC(=O)Oc1cccc(NC(=O)c2cccc(C(=O)Nc3cccc(OC(C)=O)c3)c2)c1	none
Cc1ccc(S(=O)(=O)c2cc3c(=O)n4ccccc4nc3n(CCc3ccccc3)c2=N)cc1	KCNQ1 block 6 | KCNQ1 block val 100.5 | CHO KCNQ1 ctr 0.36 | KCNQ2 inh 118.0% | KCNQ1-KCNE1 inh 140.5%
Cc1nc(S(=O)(=O)Cc2ccccc2Cl)nc2c1CCC2	none
CC(=O)OCC1(C)CN(c2ccccc2)NC1=O (stereo not drawn)	none
CCC1Sc2ccc(S(=O)(=O)Nc3ccc(OC)c(OC)c3)cc2NC1=O (stereo not drawn)	KCNQ1 block 7 | KCNQ1 block val 80 | CHO KCNQ1 ctr inactive | KCNQ2 inh 69% | KCNQ1-KCNE1 inh inactive
COc1ccc(C(=O)C2CCCN(Cc3cccn3-c3ccccn3)C2)c(OC)c1 (stereo not drawn)	KCNQ1 block 6 | KCNQ1 block val inactive | CHO KCNQ1 ctr inactive | KCNQ2 inh 60% | KCNQ1-KCNE1 inh inactive
